Measurements taken from ChEMBL document CHEMBL1123363, “(5-Amino-1,3-dimethyl-1H-pyrazol-4-yl)(2-fluorophenyl)methanones . A series of novel potential antipsychotic agents” (J Med Chem, 1986).
Activity calls are given as the source filed them. No cut-off for these calls is given here.

Assays:
[1] = target: Dopamine receptor (Rattus norvegicus) (UniProt P25115+P19020+P30729+P18901+P61169); assay: Compound was tested for its effect on Dopamine turnover in rat at dose of 10+/-250 mg/kg; assay type: functional, organism-based; details: in the assay text read “64+/-250 mg/kg” for “10+/-250 mg/kg”
Summary of the method: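 Male Long-Evans rats were given vehicle or agent ip 30 min before α-methyl-p-tyrosine (250 mg/kg) and killed 4 h after it. Brain NE and DA were isolated on Sephadex G-10 and measured spectrofluorometrically. Values are percent of vehicle-treated, with at least five determinations per value.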

[2] = target: T1, Beta-2 adrenergic receptor (Rattus norvegicus, UniProt P10608); assay: Binding affinity against beta-2 adrenergic receptor in rat brain using [3H]DHA; assay type: tissue-based
Summary of the method: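 β2 binding on rat cerebellum membranes (male Long–Evans rats, 150–250 g) with [3H]dihydroalprenolol, 0.5 nM final. Nonspecific binding defined with (-)-alprenolol, 1 μM final. IC50 from four or five concentrations by nonlinear curve fit.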

Adenosine receptor A1 = target: T2, Adenosine receptor A1 (Rattus norvegicus, UniProt P25099); assay: Binding affinity towards rat brain adenosine A1 receptor using [3H]- CHA
T2 sequence (P25099 whole entry): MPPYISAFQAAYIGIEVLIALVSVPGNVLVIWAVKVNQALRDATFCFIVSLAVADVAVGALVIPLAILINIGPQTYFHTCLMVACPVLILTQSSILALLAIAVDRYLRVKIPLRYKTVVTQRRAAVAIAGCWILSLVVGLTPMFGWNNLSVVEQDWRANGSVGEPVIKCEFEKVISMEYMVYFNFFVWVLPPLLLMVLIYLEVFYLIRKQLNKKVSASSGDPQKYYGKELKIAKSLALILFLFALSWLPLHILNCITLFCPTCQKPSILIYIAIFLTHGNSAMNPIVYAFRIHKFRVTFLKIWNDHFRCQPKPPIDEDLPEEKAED
Summary of the method: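 Adenosine A1 binding in membranes of rat whole brain minus brain stem and cerebellum (male Long-Evans, 150–250 g), using [3H]-CHA at 1.0 nM final. Theophylline at 1 mM final was the reference. IC50 from four or five concentrations by nonlinear fit.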

[3] = target: Beta-1 adrenergic receptor (Rattus norvegicus, UniProt P18090); assay: Binding affinity against beta-1 adrenergic receptor in rat brain using [3H]DHA; assay type: tissue-based
Summary of the method: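 β1 sites in rat cerebral cortex membranes (male Long-Evans, 150–250 g) with [3H]dihydroalprenolol at 0.5 nM final. (-)-Alprenolol at 1 μM final defined the reference. IC50 from four or five concentrations by nonlinear curve fit.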

[4] = target: Muscarinic acetylcholine receptor; assay: Binding affinity against the Muscarinic acetylcholine receptor using [3H]- QNB; assay type: protein assay, Rattus norvegicus
Summary of the method: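 Muscarinic sites in rat brain stem membranes (male Long-Evans, 150–250 g), labelled with [3H]quinuclidinyl benzilate at 0.03 nM final. Oxotremorine at 100 μM final served as the reference displacer. IC50 from four or five concentrations by nonlinear curve fitting.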

[5] = target: GABA-A receptor; anion channel; assay: Displacement of [3H]-GABA from rat brain Gamma-aminobutyric acid receptor
Summary of the method: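 GABA binding in membranes of rat whole brain minus cerebellum and brain stem (male Long-Evans, 150–250 g), using [3H]-GABA at 25 nM final. GABA at 1 mM final was the reference. IC50 from four or five concentrations by nonlinear curve fitting.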

Rattus norvegicus [6] = assay: Inhibition of conditional avoidance in rats after peroral administration; assay type: functional; details: po
Summary of the method: (§1)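 Fasted male Wistar rats (150–250 g) were trained to jump to a platform at a buzzer to avoid grid shock (1.1 mA/s). After oral dosing they were tested every 20 min for 6 h over 19 trials, 10 rats per dose, each rat used once. Peak effect was the mean of the four consecutive trials with the largest effect, computed from response latency. ED50 read graphically from at least three doses.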

[7] = target: T1, Beta-2 adrenergic receptor; assay: Binding affinity against the beta-2 adrenergic receptor using [3H]- DHA
Summary of the method: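 β2 sites in rat cerebellum membranes (male Long-Evans, 150–250 g) with [3H]dihydroalprenolol at 0.5 nM final. (-)-Alprenolol at 1 μM final defined the reference. IC50 from four or five concentrations by nonlinear curve fit.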

Rattus norvegicus [8] = species: Rattus norvegicus; assay: Compound was tested for its potential to produce clonic seizures in rats; + indicates compound is causing seizures; assay type: functional, organism-based
Summary of the method: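 Any sign of seizure marked the compound as seizure-causing; the outcome was not quantified.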

Rattus norvegicus [9] = species: Rattus norvegicus; assay: Effective dose required for inhibition of conditional avoidance in rats; assay type: functional; summary of the method: as §1

T1 sequence (P10608 whole entry): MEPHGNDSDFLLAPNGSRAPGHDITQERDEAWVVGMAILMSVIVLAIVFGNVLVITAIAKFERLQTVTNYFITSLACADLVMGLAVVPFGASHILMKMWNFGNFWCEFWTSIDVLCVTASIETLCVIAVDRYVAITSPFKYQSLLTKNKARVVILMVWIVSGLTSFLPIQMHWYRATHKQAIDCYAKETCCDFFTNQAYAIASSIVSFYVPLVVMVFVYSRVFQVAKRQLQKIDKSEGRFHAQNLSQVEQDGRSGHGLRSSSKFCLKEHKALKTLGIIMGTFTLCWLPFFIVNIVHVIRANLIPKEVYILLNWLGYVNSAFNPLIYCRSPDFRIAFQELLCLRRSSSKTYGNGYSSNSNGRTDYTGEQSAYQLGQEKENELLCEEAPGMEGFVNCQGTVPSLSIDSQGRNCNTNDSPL
Beta-1 adrenergic receptor, sequence (P18090 whole entry): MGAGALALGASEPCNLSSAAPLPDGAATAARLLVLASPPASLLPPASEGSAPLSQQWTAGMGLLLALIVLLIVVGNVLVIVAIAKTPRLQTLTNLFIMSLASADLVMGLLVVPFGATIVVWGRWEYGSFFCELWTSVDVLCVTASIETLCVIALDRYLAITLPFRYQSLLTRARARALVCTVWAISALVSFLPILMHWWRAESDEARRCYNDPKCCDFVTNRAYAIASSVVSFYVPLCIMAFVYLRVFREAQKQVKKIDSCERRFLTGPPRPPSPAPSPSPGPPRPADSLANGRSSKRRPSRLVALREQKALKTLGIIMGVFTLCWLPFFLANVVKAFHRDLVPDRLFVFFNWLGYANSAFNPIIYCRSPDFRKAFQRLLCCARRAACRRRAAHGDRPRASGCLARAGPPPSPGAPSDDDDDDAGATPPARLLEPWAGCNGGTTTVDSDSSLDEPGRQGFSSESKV

## Cc1nn(C)c(NC(=O)CNCCCN2CCCCC2C)c1C(=O)c1ccccc1F (stereo not given)
[1]
  Control: 45.6%
[2]
  IC50: > 10 µM
Adenosine receptor A1
  IC50: > 10 µM
[3]
  IC50: > 10 µM

## CCN(CC)CC(=O)Nc1c(C(=O)c2ccccc2F)c(C)nn1C
[4]
  IC50: > 10 µM
[5]
  IC50: > 10 µM
Rattus norvegicus [6]
  ED50: 18 mg/kg
[7]
  IC50: > 10 µM

## Cc1nn(C)c(N)c1C(=O)c1ccccc1F
Rattus norvegicus [8]
  Clonic seizures: Active
Rattus norvegicus [9]
  ED50: 18 mg/kg
